Assay results reported in ChEMBL document CHEMBL2390832, “Synthesis and activity evaluation of tilorone analogs as potential anticancer agents” (Eur J Med Chem, 2013).
Structures can show the parent of a compound that is named as a salt. Calls of active or inactive are those of the source. No cut-off for these calls is given here.

Assays:
HeLa [1] = test: Anticancer activity against human HeLa cells after 48 hrs by MTT assay; type: functional, cell-based
Procedure, shortened: (§1)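 Cells seeded at 1 × 10⁴/well in DMEM with 10% FBS and left overnight at 37 °C, 5% CO₂. Five concentrations (1 µM–100 µM) diluted in DMEM were added and incubated for 48 h. MTT (10 µl of 5 mg/ml) was then added for 4 h at 37 °C. Formazan was dissolved in DMSO and absorbance read at 490 nm. At least three parallel runs; IC50 by regression analysis.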

HEK-293T = test: Cytotoxicity against human HEK293T cells after 48 hrs by MTT assay; type: cell-based; procedure, shortened: as §1
[2] = Anticancer activity against human Hep3B cells after 48 hrs by MTT assay; type: functional, cell-based, Hep 3B2; procedure, shortened: as §1
Vero = test: Cytotoxicity against African green monkey Vero cells after 48 hrs by MTT assay; type: cell-based; conditions: Chlorocebus sabaeus; procedure, shortened: as §1
A549 [3] = test: Anticancer activity against human A549 cells after 48 hrs by MTT assay; type: functional, cell-based; conditions: A549, 48 h; procedure, shortened: as §1
A549 [4] = test: Anticancer activity against human A549 cells at =/> 100 uM after 48 hrs by MTT assay; type: functional, cell-based
HeLa [5] = test: Anticancer activity against human HeLa cells at =/> 100 uM after 48 hrs by MTT assay; type: functional, cell-based
Hep 3B2 = test: Anticancer activity against human Hep3B cells at =/> 100 uM after 48 hrs by MTT assay; type: functional, cell-based

SMILES	IC50 (HeLa [1]) [µM]	IC50 (A549 [3]) [µM]	IC50 (HEK-293T) [µM]	IC50 [2] [µM]	IC50 (Vero) [µM]	Activity (A549 [4])	Activity (HeLa [5])	Activity (Hep 3B2)
CCOc1ccc2c(c1)C(=O)c1cc(OCCCl)ccc1-2						inactive	inactive	inactive
CC(C)(C)NCCOc1ccc2c(c1)C(=O)c1cc(OCCNC(C)(C)C)ccc1-2	9.17	7.86	19.8	20.1	25.3			
CC(C)(C)SCCOc1ccc2c(c1)C(=O)c1cc(OCCSC(C)(C)C)ccc1-2						inactive	inactive	inactive
CC(C)SCCOc1ccc2c(c1)C(=O)c1cc(OCCSC(C)C)ccc1-2						inactive	inactive	inactive
CCOc1ccc2c(c1)C(=O)c1cc(OCCN(C)C)ccc1-2	> 100	> 100		> 100				
O=C1c2cc(OCCn3cncn3)ccc2-c2ccc(OCCn3cncn3)cc21	> 100	> 100		> 100				
O=c1c(-c2ccc(OCCCBr)cc2)coc2cc(OCCCBr)ccc12						inactive	inactive	inactive
CCCCNCCOc1ccc2c(c1)C(=O)c1cc(OCCNCCCC)ccc1-2	2.21	2.65	11	3.34	8.89			
O=C1c2cc(OCCn3ccnn3)ccc2-c2ccc(OCCn3ccnn3)cc21	> 100	> 100		> 100				
CCCNCCOc1ccc2c(c1)C(=O)c1cc(OCCNCCC)ccc1-2	2.73	2.96	8.59	5.17	8.47			
CCOc1ccc2c(c1)C(=O)c1cc(OCCO)ccc1-2						inactive	inactive	inactive
O=C1c2cc(OCC(O)CN3CCCCC3)ccc2-c2ccc(OCC(O)CN3CCCCC3)cc21 (centres undefined)	1.82	1.4	17.9	6.76	13			
O=c1c(-c2ccc(OCCCl)cc2)coc2cc(OCCCl)ccc12						inactive	inactive	inactive
O=C1c2cc(OCCn3ccnc3)ccc2-c2ccc(OCCn3ccnc3)cc21	> 100	> 100		> 100				
CC(C)NCCOc1ccc2c(c1)C(=O)c1cc(OCCNC(C)C)ccc1-2	1.72	2.43	13.8	8.89	14.8			

More lines, main results first:

IC50 (HeLa [1]) [µM]	IC50 (A549 [3]) [µM]	SMILES	IC50 (HEK-293T) [µM]	IC50 [2] [µM]	IC50 (Vero) [µM]	Activity (A549 [4])	Activity (HeLa [5])	Activity (Hep 3B2)
22.2	20.6	CN(C)CCCOc1ccc(-c2coc3cc(OCCCN(C)C)ccc3c2=O)cc1	41.9	24.4	34.9			
27.8	25	CCN(CC)CC(O)COc1ccc(-c2coc3cc(OCC(O)CN(CC)CC)ccc3c2=O)cc1 (centres undefined)	52.9	30.4	60.1			
> 100	> 100	CCN(CC)CCOc1ccc2c(c1)C(=O)c1cc(OCCCl)ccc1-2		> 100				
20.2	16	CCN(CC)CC(O)COc1ccc2c(c1)C(=O)c1cc(OCC(O)CN(CC)CC)ccc1-2 (centres undefined)	56.4	21.5	48.6			
5.17	4.26	CCCN(CCC)CC(O)COc1ccc(-c2coc3cc(OCC(O)CN(CCC)CCC)ccc3c2=O)cc1 (centres undefined)	39.6	6.52	35.5			
6.78	7.42	CCCN(CCC)CC(O)COc1ccc2c(c1)C(=O)c1cc(OCC(O)CN(CCC)CCC)ccc1-2 (centres undefined)	54	9.43	57.8			
5.32	4.34	O=c1c(-c2ccc(OCC(O)CN3CCCCC3)cc2)coc2cc(OCC(O)CN3CCCCC3)ccc12 (centres undefined)	20.2	12	18.5			
26.4	19.4	CCN(CC)CCOc1ccc(-c2coc3cc(OCCN(CC)CC)ccc3c2=O)cc1	107	35.2	102			
82.4	73.5	CCN(CC)CCCOc1ccc(-c2coc3cc(OCCCN(CC)CC)ccc3c2=O)cc1		76.1				
40	32.6	CCN(CC)CCOc1ccc2c(c1)C(=O)c1cc(OCCN(CC)CC)ccc1-2 [TILORONE HYDROCHLORIDE]	76.4	38.8	89.5			
11.7	12.6	CN(C)CC(O)COc1ccc2c(c1)C(=O)c1cc(OCC(O)CN(C)C)ccc1-2 (centres undefined)	28.3	18.3	20.9			
107	> 100	CCOc1ccc2c(c1)C(=O)c1cc(OCCN(CC)CC)ccc1-2		84.8				
